Key:
[1] = target: T1, Adrenergic receptor alpha-2 (Rattus norvegicus, UniProt P22086+P19328+P22909); test: Displacement of [3H]clonidine from Alpha-2 adrenergic receptor of rat cortex membrane
T1 sequence (P22086 whole entry): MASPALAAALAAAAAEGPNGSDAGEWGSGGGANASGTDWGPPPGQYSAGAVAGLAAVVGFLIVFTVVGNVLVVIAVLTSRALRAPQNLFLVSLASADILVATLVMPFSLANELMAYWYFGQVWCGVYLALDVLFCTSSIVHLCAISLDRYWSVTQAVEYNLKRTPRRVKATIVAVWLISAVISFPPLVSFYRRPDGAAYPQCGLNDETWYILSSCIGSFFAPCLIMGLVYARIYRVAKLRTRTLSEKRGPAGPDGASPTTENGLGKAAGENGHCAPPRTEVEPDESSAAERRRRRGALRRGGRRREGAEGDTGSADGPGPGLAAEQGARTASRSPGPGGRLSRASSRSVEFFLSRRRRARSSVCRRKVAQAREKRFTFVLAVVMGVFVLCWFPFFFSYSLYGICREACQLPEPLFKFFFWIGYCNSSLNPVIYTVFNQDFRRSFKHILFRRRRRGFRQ
T1 sequence (P19328 whole entry): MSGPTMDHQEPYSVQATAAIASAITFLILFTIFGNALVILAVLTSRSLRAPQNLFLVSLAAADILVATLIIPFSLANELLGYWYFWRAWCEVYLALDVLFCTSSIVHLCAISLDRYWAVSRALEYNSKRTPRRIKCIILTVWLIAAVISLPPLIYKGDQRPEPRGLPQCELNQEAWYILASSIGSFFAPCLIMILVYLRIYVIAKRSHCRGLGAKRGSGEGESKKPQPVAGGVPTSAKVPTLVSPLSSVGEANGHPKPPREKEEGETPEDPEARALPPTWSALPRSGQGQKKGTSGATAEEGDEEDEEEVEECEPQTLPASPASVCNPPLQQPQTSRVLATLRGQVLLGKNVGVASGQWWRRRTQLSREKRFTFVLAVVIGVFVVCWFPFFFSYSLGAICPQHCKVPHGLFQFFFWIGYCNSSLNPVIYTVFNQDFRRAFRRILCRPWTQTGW
T1 sequence (P22909 whole entry): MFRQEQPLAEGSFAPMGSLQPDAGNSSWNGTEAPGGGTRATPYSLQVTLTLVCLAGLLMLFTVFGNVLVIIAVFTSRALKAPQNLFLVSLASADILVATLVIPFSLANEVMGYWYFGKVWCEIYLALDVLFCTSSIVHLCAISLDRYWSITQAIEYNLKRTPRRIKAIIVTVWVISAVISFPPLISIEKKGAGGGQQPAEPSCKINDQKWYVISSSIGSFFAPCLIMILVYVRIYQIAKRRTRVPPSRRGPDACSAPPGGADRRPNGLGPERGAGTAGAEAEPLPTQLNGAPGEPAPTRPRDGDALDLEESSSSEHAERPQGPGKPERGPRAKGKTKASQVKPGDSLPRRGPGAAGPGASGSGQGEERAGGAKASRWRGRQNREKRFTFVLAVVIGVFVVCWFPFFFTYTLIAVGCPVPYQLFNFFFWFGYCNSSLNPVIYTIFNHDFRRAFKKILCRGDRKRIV
Summary of the method: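 Rat cerebral cortex membranes (200 µg protein) in 50 mM Tris-HCl pH 7.4, 5 nM [3H]clonidine, 10–12 competitor concentrations, 45 min at 25 °C; GF/B filtration, scintillation counting. Nonspecific binding with 10 µM phentolamine. Triplicate points; IC50 by nonlinear regression, Ki by Cheng–Prusoff, curves repeated at least three times, pKi ± SEM.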

[2] = target: T2, Adrenergic receptor alpha-2 (Rattus norvegicus) (UniProt P22086+P19328+P22909); test: pKb value using clonidine as agonist for Alpha-2 adrenergic receptor; type: functional
Summary of the method: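 Prostatic rat vas deferens held under 0.1 Hz electrical stimulation, with prazosin, propranolol (1 µM) and cocaine (10 µM) present. Compounds lacking agonist activity were tested against clonidine. Dose ratios were taken at clonidine ED50 at one antagonist concentration, tested six times. Dissociation constant by the van Rossum method.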

[3] = target: Imidazoline I2 binding sites (Oryctolagus cuniculus); test: Displacement of [3H]idazoxan from imidazoline receptor I-2 binding sites in rabbit kidney membrane
[4] = target: T3, Adrenergic receptor alpha-1 (Rattus norvegicus) (UniProt P15823+P23944+P43140); test: Inhibition of Alpha-1 adrenergic receptor twitch response in rat vas deferens in presence of cirazoline, pD2 is -log ED50; type: tissue-based
[5] = Relative binding affinity for Alpha-2 adrenergic receptor and I2 imidazoline binding site (Antilog of the difference between pKi)
Summary of the method: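 Ratio from two radioligand assays. α2: rat cortex membranes with 5 nM [3H]clonidine, nonspecific binding with 10 µM phentolamine. I2: rabbit kidney membranes with 5 nM [3H]idazoxan, adrenoreceptors masked by 10 µM norepinephrine, nonspecific binding with 10 µM cirazoline. Both assays 45 min at 25 °C, Ki by Cheng–Prusoff.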

[6] = target: T2, Adrenergic receptor alpha-2 (Rattus norvegicus); test: pD2 is -log ED50 required to produce 50% inhibition of the twitch response in rat vas deferens (intrinsic activity in presence of clonidine) for Alpha-2 adrenergic receptor; type: tissue-based
Summary of the method: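 Prostatic portion (12 mm) of male albino rat (125–150 g) vas deferens, 37 °C, O2/CO2 95%/5%, 1 g loading tension. Physiological salt solution had 0.54 mM MgCl2, prazosin ([…]), propranolol (1 µM) and cocaine (10 µM). Field stimulation was 0.1 Hz, 3 ms, 10–15 V, recorded isometrically.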

[7] = target: T2, Adrenergic receptor alpha-2 (Rattus norvegicus); test: pD2 is -log ED50 required to produce 50% inhibition of the twitch response in rat vas deferens (intrinsic activity in presence of cirazoline) for Alpha-2 adrenergic receptor; type: tissue-based; settings: in the assay text read “clonidine” for “cirazoline”
Summary of the method: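 Prostatic portion (12 mm) of male rat vas deferens (125–150 g) at 37 °C under 95% O2/5% CO2, 1 g load. Bath contains 0.54 mM MgCl2, prazosin, 1 µM propranolol and 10 µM cocaine.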

[8] = target: T2, Adrenergic receptor alpha-2 (Rattus norvegicus); test: Antilog of the difference between pD2 of Alpha-2 adrenergic receptor and pD2 of Alpha-1 adrenergic receptor
[9] = target: T3, Adrenergic receptor alpha-1 (Rattus norvegicus); test: pKb value using (-)-norepinephrine as agonist for Alpha-1 adrenergic receptor

c1ccc(Cc2ccccc2OCC2=NCCN2)cc1
Log Ki [1]: -6.52
pKb [2]: 7.14
Log Ki [3]: -6.7
pD2 [4]: 5.27
Ratio [5]: 0.66

CC(Oc1ccccc1)C1=NCCN1 (centres undefined)
Log Ki [1]: -7.01
pKb [2]: 7.29
Log Ki [3]: -5.57
pD2 [4]: 5.2
Ratio [5]: 27.5

C[C@@H](Oc1ccccc1-c1ccccc1)C1=NCCN1
Log Ki [1]: -7
pD2 [6]: 7.4
pD2 [4]: 6.23

CC(Oc1cccc(-c2ccccc2)c1)C1=NCCN1 (centres undefined)
Log Ki [1]: -6.92
Log Ki [3]: -6.57
pD2 [7]: 6.66
pD2 [4]: 4.53
Ratio [5]: 2.2
Ratio [8]: 135

CC(Oc1ccccc1Cc1ccccc1)C1=NCCN1 (centres undefined)
Log Ki [1]: -6.8
pKb [2]: 6.87
Log Ki [3]: -5.12
pD2 [4]: 5.99
Ratio [5]: 47.9

c1ccc(-c2ccccc2OCC2=NCCN2)cc1
Log Ki [1]: -7.1
pD2 [6]: 8.46
pD2 [4]: 6.68

CC(Nc1ccccc1-c1ccccc1)C1=NCCN1 (centres undefined)
Log Ki [1]: -7
pD2 [6]: 8.36
Log Ki [3]: -4.9
pD2 [4]: 6.73
Ratio [5]: 126
Ratio [8]: 42.7

c1ccc(-c2ccccc2NCC2=NCCN2)cc1
Log Ki [1]: -6.45
pD2 [6]: 7.84
Log Ki [3]: -6.09
pD2 [4]: 6.37
Ratio [5]: 2.3
Ratio [8]: 29.5

C[C@H](Oc1ccccc1-c1ccccc1)C1=NCCN1
Log Ki [1]: -7.5
pD2 [6]: 8.55
pD2 [4]: 7.51

c1ccc(NCC2=NCCN2)cc1 [PHENAMAZOLINE]
Log Ki [1]: -7.14
pKb [2]: 6.38
Log Ki [3]: -7.48
pD2 [4]: 4.89
Ratio [5]: 0.46

CC(Oc1ccc(-c2ccccc2)cc1)C1=NCCN1 (centres undefined)
Log Ki [1]: -7.5
pKb [2]: 5.81
Log Ki [3]: -6.74
pKb [9]: 5.92
Ratio [5]: 5.8
Ratio [8]: 0.78

CC(Oc1ccccc1-c1ccccc1)C1=NCCN1 (centres undefined) [BIPHENYLINE]
Log Ki [1]: -7.91
pD2 [6]: 8.52
pD2 [4]: 7.2

c1ccc(OCC2=NCCN2)cc1
Log Ki [1]: -7.28
pKb [2]: 6.71
pD2 [4]: 5.26

From ChEMBL document CHEMBL1135400, “Alpha2-adrenoreceptors profile modulation and high antinociceptive activity of (S)-(-)-2-[1-(biphenyl-2-yloxy)ethyl]-4,5-dihydro-1H-imidazole” (J Med Chem, 2002)
